The source made the active and inactive calls. The calls are words filed in the database; no cut-off is given here.
Assays:
Rattus norvegicus [1] = test: Antiinflammatory activity in Lewis rat assessed as inhibition of LPS-induced TNFalpha production at 2 mg/kg, po administered 30 mins prior to LPS challenge measured after 1.5 hrs; assay type: functional
Rattus norvegicus [2] = test: Antiinflammatory activity in po dosed Lewis rat assessed as inhibition of LPS-induced TNFalpha production administered 30 mins prior to LPS challenge measured after 1.5 hrs; assay type: functional
Outline: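 Overnight-fasted male Lewis rats (seven weeks old) were dosed orally at 0.1, 0.3, 1 and 3 mg/kg, 30 min before IV LPS (E. coli 055:B5 in saline). Serum TNF-α was measured by ELISA 1.5 h post-LPS, five rats per group, mean ± SEM. Dunnett's t-test versus vehicle; ED₅₀ taken from the dose-response.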

Compound | inhibition in vivo at 2 mg/kg (Rattus norvegicus [1]) | inhibition (Rattus norvegicus [1]) | ED50 (Rattus norvegicus [2])
O=C(NCCCc1ccncc1)N(CCCN1CCOCC1)CCC1CC2CCC1C2 (stereo unspecified) | 44% | – | –
O=C(NCCCc1ccncc1)N(CCC1CCOCC1)CCN1CCOCC1 | – | inactive | –
O=C(NCCCc1ccncc1)N(CCCN1CCOCC1)CCC12CC3CC(CC(C3)C1)C2 | 45% | – | –
O=C(NCCCc1ccncc1)N(CCC1CCCCC1)CCN1C2CCC1CC2 | 48% | – | –
O=C(NCCCc1ccncc1)N(CCCC1CCCCC1)CCC1CCCCC1 | 92% | – | 0.34 mg/kg
O=C(NCCCc1ccncc1)N(CCN1CCOCC1)CCC12CC3CC(CC(C3)C1)C2 | 45% | – | –
CCCCN(CCOCC)C(=O)NCCCc1ccncc1 | – | inactive | –
CCOCCN(CCC1CCCCC1)C(=O)NCCCc1ccncc1 | 4% | – | –
CCCCN(CCN1CCOCC1)C(=O)NCCCc1ccncc1 | 21% | – | –
CCCCCN(CCC12CC3CC(CC(C3)C1)C2)C(=O)NCCCc1ccncc1 | 72% | – | 1.7 mg/kg
CCCCN(CCCN1CCOCC1)C(=O)NCCCc1ccncc1 | 32% | – | –
COCCCN(CCC1CCCCC1)C(=O)NCCCc1ccncc1 | – | inactive | –
O=C(NCCCc1ccncc1)N(CCC1CC2CCC1C2)CCN1CCOCC1 (stereo unspecified) | 55% | – | –
CCCCN(CCCOC)C(=O)NCCCc1ccncc1 | 21% | – | –
O=C(NCCCc1ccncc1)N(CCCN1CCOCC1)CCC1CCCCC1 | 43% | – | –
O=C(NCCCc1ccncc1)N(CCN1CCOCC1)CCN1C2CCC1CC2 | 8% | – | –
COCCCN(CCC1CC2CCC1C2)C(=O)NCCCc1ccncc1 (stereo unspecified) | 10% | – | –
CCOCCN(CCC1CC2CCC1C2)C(=O)NCCCc1ccncc1 (stereo unspecified) | – | inactive | –
O=C(NCCCc1ccncc1)N(CCC1CCCCC1)CCC1CCOCC1 | 38% | – | –
O=C(NCCCc1ccncc1)N(CCC1CCCCC1)CCC1CCCCC1 | 91% | – | –
O=C(NCCCc1ccncc1)N(CCCC1CCCCC1)CCC1CCCC1 | 87% | – | –
COCCOCCN(CCC1CCCCC1)C(=O)NCCCc1ccncc1 | 14% | – | –
O=C(NCCCc1ccncc1)N(CCC1CCCCC1)CCN1CCOCC1 | 50% | – | –
O=C(NCCCc1ccncc1)N(CCCC1CCCCC1)CC1CCCCC1 | 71% | – | –

— ChEMBL document CHEMBL1208709, “Synthesis and pharmacological evaluation of 1,1,3-substituted urea derivatives as potent TNF-alpha production inhibitors” (2010)
